Measurements published in PubChem BioAssay AID2247 (Johns Hopkins Ion Channel Center, 2010).
In all, about 300,000 compounds went through this assay and about 1,200 (0.4%) were called active.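 The calls were made as follows: active = B-score over 3 SD under the library average, no early fluorescence shift, positive overall ratio signal; inactive = the rest.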 The sample as a whole holds a higher share of actives than the screen did.

The compounds below were run against Short transient receptor potential channel 4 (Mus musculus) (UniProt Q9QUQ5) (assay: inhibitors of mouse TRPC4 channel, primary screen, Fluo4 calcium, HEK293 TRPC4beta/mu-opioid cells (AID 2247)). Settings: DAMGO-evoked Fluo4 calcium flux, at 10 µM; stronger effect = lower value.
Sequence of Short transient receptor potential channel 4 (Mus musculus) (Q9QUQ5 whole entry, looked up): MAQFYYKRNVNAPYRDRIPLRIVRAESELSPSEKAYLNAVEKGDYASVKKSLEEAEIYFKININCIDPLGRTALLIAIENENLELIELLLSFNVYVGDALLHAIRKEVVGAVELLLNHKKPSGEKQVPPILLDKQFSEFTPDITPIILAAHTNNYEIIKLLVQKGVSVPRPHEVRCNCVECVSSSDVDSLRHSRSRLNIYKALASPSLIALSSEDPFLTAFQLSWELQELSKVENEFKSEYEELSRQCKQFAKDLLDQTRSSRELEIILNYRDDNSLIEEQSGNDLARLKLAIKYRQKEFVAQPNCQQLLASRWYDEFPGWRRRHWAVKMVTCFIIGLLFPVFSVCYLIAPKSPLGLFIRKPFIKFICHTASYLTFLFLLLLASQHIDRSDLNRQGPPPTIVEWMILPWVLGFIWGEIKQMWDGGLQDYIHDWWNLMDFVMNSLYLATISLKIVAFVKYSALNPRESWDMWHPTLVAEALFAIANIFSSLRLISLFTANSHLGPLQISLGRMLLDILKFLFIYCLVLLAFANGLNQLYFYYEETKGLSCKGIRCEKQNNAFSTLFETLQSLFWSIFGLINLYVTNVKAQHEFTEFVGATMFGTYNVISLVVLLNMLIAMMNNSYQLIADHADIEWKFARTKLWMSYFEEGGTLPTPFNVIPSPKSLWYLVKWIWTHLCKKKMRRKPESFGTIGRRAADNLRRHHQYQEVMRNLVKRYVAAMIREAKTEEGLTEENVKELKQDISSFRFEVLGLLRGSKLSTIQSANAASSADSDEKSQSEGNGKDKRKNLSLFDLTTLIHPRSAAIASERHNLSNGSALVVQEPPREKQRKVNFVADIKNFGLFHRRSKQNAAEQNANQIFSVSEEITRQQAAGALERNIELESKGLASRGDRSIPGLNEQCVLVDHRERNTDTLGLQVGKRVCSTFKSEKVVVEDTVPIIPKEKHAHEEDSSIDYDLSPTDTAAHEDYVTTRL
Procedure, shortened: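 material = TRPC4beta/mu-opioid receptor HEK293 cell line | probe or stimulus = sequential submaximal and maximal DAMGO stimulation | compound dosing = one concentration per compound | measured by = Fluo4 Ca2+ flux fluorescence | evaluation = integrated fluorescence ratio relative to baseline, converted to per-well B score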

Row | SMILES | B-score
1 | O=S(=O)(O)Oc1c[nH]c2ccccc12 | inactive
2 | COc1ccc(C(=O)C2CCCN(Cc3ccc4nonc4c3)C2)c(C)c1 (configuration not stated) | inactive
3 | CCc1nc(SCC(=O)Nc2ccccc2OC)n[nH]1 | inactive
4 | O=C(COC(=O)/C=C/c1cccc(Cl)c1)NCCc1ccccc1 | inactive
5 | COc1ccc(CNC(=O)[C@@H]2CC=C[C@@H]3CCN(C4CC4)C(=O)[C@@H]32)cc1 | inactive
6 | N/C(=N\OC(=O)Nc1ccccc1)c1ccno1 | inactive
7 | COc1ccc(C(=O)Nc2ccc(-n3nncc3C(C)(C)C)cc2)cc1 | inactive
8 | Cc1ccc(-n2c(C)cc(C(=O)CSc3nnc4ccccn34)c2C)cc1 | inactive
9 | COc1cc(-c2nnc(NC(=O)C3=COCCO3)o2)cc(OC)c1OC | inactive
10 | CCOC(=O)/C(C#N)=C/c1cn(CCC(=O)O)nc1-c1ccc(Br)cc1 | inactive
11 | Cc1ccc(NC(=O)CSc2nc(=O)n(CCN(C)C)c3c2CCCC3)c(C)c1 | inactive
12 | CCOc1ccc(C(=O)Nc2ccc(CN3CCOCC3)cc2)cc1Cl | inactive
13 | Cc1ccc(CSc2nc(-c3ccccc3)c(C#N)c(=O)[nH]2)cc1 | -6 (active)
14 | Cc1ccc(C(=O)Nc2nnc(C3=COCCO3)o2)cc1C | -6 (active)
15 | CC(C)n1c(NCc2c[nH]c3ccccc23)nc2ccccc21 | -8 (active)
16 | CN(Cc1ccccc1F)C(=O)C(Cc1ccccc1)NC(=O)c1ccccc1 (configuration not stated) | inactive
17 | Cc1ccc(-c2csc(NCCc3nc4cc(Cl)c(Cl)cc4n3CCOCCO)n2)cc1 | inactive
18 | Cc1ccc(-c2cc(=O)[nH]c(NCc3ccccc3)n2)cc1 | inactive
19 | COc1ccc(NC(=O)NC2CC3CCCC(C2)N3Cc2ccccc2)cc1 (configuration not stated) | inactive
20 | Oc1ccc(/C=N/Nc2nc(-c3ccccc3F)nc3ccccc23)c(O)c1 | inactive
21 | Cc1noc(C)c1COc1ccccc1C(=O)N(C)CC(=O)Nc1cccc(F)c1 | inactive
22 | Cc1[nH]n(C)c(=O)c1C(=O)c1c(-c2c(Cl)cccc2Cl)noc1C | -6 (active)

Row | SMILES | B-score
23 | Cc1cc(C)c(S(=O)(=O)NCC(c2ccc3c(c2)OCO3)N2CCOCC2)c(C)c1 (configuration not stated) | inactive
24 | CC(C)Cc1nc(N2CCOCC2)c(C#N)c2c1CCC2 | -6 (active)
25 | O=C(O)c1ccccc1C(=O)Nc1ccccc1[N+](=O)[O-] | inactive
26 | Cn1c(C(=O)N2CCCC(C(=O)NCc3ccccc3)C2)cc2sccc21 (configuration not stated) | inactive
27 | CCCCCn1c(=O)[nH]c2cc(C(=O)NCCCN3CCCCC3C)ccc2c1=O (configuration not stated) | inactive
28 | CSCC[C@H](NC(=O)NCc1cccs1)C(=O)O | inactive
29 | NS(=O)(=O)c1ccc(CCNc2nc(C(F)(F)F)nc3ccccc23)cc1 | inactive
30 | CN(CC(=O)N1CCN(c2ccccc2)CC1)S(=O)(=O)c1cccs1 | inactive
31 | Cn1c(=O)[nH]c(=O)c2c1nc(NCCCn1ccnc1)n2Cc1cccc(Br)c1 | inactive
32 | Cc1nc2c(c(C)nn2-c2ccccc2)c(C)c1C | inactive
33 | CCOc1ccc(Cn2c(SCCCCC#N)nc3c2c(=O)n(C)c(=O)n3C)cc1OCC | -5 (active)
34 | CCCCCCCCCCOC(=O)Cn1c(COc2cccc(OC)c2)[n+](C)c2ccccc21 | -6 (active)
35 | CC(C)Cc1nc(Cl)c(C#N)c2c1CCC2 | inactive
36 | CCN(CC)CCN(C(=O)c1cc(Cl)sc1Cl)c1nc2cc3c(cc2s1)OCO3 | inactive
37 | O=C(CN1CCOc2ccccc21)N1CCC(Cc2ccccc2)CC1 | inactive
38 | Cc1c(CCOC(=O)CC23CC4CC(CC(C)(C4)C2)C3)sc[n+]1Cc1ccc([N+](=O)[O-])cc1 | inactive
39 | N#Cc1c(NC(=O)CCCl)sc2c1CCCCC2 | inactive
40 | Nc1nc(-c2ccccc2)cc(-c2ccccc2)n1 | inactive
41 | CC(=O)Oc1ccc(NC(=O)CCC2CCCCC2)c(C(=O)O)c1 | -6 (active)
42 | NS(=O)(=O)c1ccc(NC(=S)Nc2ccc(Br)c(Cl)c2)cc1 | inactive
43 | COc1cccc(N(CC(=O)NCc2ccccc2)C(=O)CCC(=O)Nc2nccs2)c1 | inactive
44 | c1ccc(Nc2n[nH]nc2-c2ccccc2)cc1 | -6 (active)

Row | SMILES | B-score
45 | Cc1ccc(O)c(CNc2nc3ccccc3n2C)c1 | inactive
46 | C=C(C)COc1ccc(-c2n[nH]c(C)c2-c2ccccc2OC)c(O)c1 | inactive
47 | N=c1c2c3c(sc2ncn1N)CCCC3 | inactive
48 | Fc1ccccc1COc1ccccc1CNCc1ccncc1 | -7 (active)
49 | CCCCc1nc(SCC(=O)Nc2nnc(C(C)C)s2)n[nH]1 | inactive
50 | Cc1c(Cl)c([N+](=O)[O-])nn1CC(=O)NCCCN1CCOCC1 | inactive
51 | O=C(CSc1ncnc2c1oc1ccccc12)NC1CCCC1 | inactive
52 | COc1ccc(/C=N/Nc2ncnc3sc4c(c23)CCCC4)cc1O | inactive
53 | COc1ccccc1CN1CCN(C(c2ccccc2)c2ccccc2)CC1 | inactive
54 | Clc1ccc(-c2ncc3ccccn23)c(Cl)c1 | inactive
55 | COC(=O)c1onc(-c2c(OC)cc(OC)cc2OC)c1C(=O)OC | inactive
56 | CCOc1ccc(CCNC(=O)CN2C(=O)NC3(CCc4ccccc43)C2=O)cc1OCC (configuration not stated) | inactive
57 | N#Cc1c(NC(=O)C2CC(Cl)=CCC2C(=O)O)sc2c1CCCCC2 (configuration not stated) | -6 (active)
58 | Cc1ccc(-c2nn(-c3cccc(F)c3)cc2CNCCc2ccncc2)o1 | inactive
59 | CC(C)(C)c1cc2cccnc2n1Cc1cccc(F)c1 | -6 (active)
60 | COc1ncnc2sc3c(c12)CCCC3 | -6 (active)
61 | O=C(COC(=O)c1ccc([N+](=O)[O-])cc1Cl)NC(=O)c1ccccc1 | inactive
62 | CCCCn1c(N)c(N(CCOC)C(=O)c2cccc(S(=O)(=O)N3CCCCC3)c2)c(=O)[nH]c1=O | inactive
63 | O=C(COC(=O)c1ccc(F)cc1)NCCCc1ccccc1 | inactive
64 | Cc1cccc(NS(=O)(=O)c2ccc(C)c(C(N)=O)c2)c1 | inactive
65 | CC(=O)Nc1ccc(NC(=O)C2CCCN2S(=O)(=O)c2cccc(C(F)(F)F)c2)cc1 (configuration not stated) | inactive
66 | O=C(CCN1CCc2ccccc2C(O)(c2ccccc2)C1)c1ccc2c(c1)OCCO2 (configuration not stated) | -7 (active)

Row | SMILES | B-score
67 | CCCc1c(C(=O)N/N=C(\C)CCc2ccc(OC)cc2)nnn1-c1nonc1N | inactive
68 | O=C(O)c1ccccc1C(=O)NC1=NN(c2ccccc2)CC1 | inactive
69 | Cc1ccc(-n2c(C)cc(/C=N\NC(=O)CC(=O)NC(C)C)c2C)cc1 | inactive
70 | CSCCNCc1cn(-c2ccc(F)cc2F)nc1-c1ccccc1C | -7 (active)
71 | CCCSc1nc2c(c(=O)n(C)c(=O)n2C)n1Cc1ccc(C)cc1 | inactive
72 | CCOC(=O)N1CCN(S(=O)(=O)N2CCCC(C(=O)NCCCN3CCC(C)CC3)C2)CC1 (configuration not stated) | inactive
73 | COc1ccc(Cc2nc3ccc(C(=O)NCC4CCOCC4)cc3o2)cc1OC | inactive
74 | OCC1(CCc2ccccc2)CCN(Cc2ccc3nsnc3c2)CC1 | -7 (active)
75 | CC(NCc1ccccc1OC1CCCC1)c1ccccc1 (configuration not stated) | -6 (active)
76 | COc1cccc(CNc2nc(C(F)(F)F)nc3ccccc23)c1 | inactive
77 | Cc1onc(-c2c(Cl)cccc2Cl)c1C(=O)NNC(=O)c1c(-c2c(Cl)cccc2Cl)noc1C | inactive
78 | CC(C)n1c(-c2cccs2)nc2ccccc21 | inactive
79 | N#C/C(=C/c1ccc(Cl)cc1)NC(=O)c1ccccc1 | inactive
80 | CN(C)c1ccc(NC(=O)CN2C3CCCC2CC(NC(=O)c2ccccc2)C3)cc1 (configuration not stated) | -9 (active)
81 | COc1ccc(-c2n[nH]c(C)c2-c2ccccc2OC)c(O)c1 | -6 (active)
82 | O=C(O)c1n[nH]nc1-c1ccccc1 | inactive
83 | CC1(C)OC(=O)C(=CNC(CO)C(=O)O)C(=O)O1 (configuration not stated) | inactive
84 | Nc1cc(N)nc(SCc2cccc(F)c2)n1 | inactive
85 | Cc1nn(-c2ccccc2)c(=O)c2noc(C)c12 | inactive
86 | c1ccc(-c2ccccc2OCCN2CCCCC2)cc1 | inactive
87 | COc1cc(N2CCCC2)c(OC)cc1/C=C(/C#N)c1cccc(Br)c1 | inactive
88 | COc1ccc(CCN2C(=O)C3CC=C(C)CC3C2=O)cc1OC (configuration not stated) | inactive

Row | SMILES | B-score
89 | CCCc1cc(=O)[nH]c(SCC(=O)Nc2sc3c(c2C#N)CCCC3)n1 | -6 (active)
90 | CC(=O)Nc1ccc(S(=O)(=O)Oc2ccc(Br)cc2C(=S)N2CCOCC2)cc1 | inactive
91 | COc1ccc(N(Cc2cc3ccc(C)cc3[nH]c2=O)S(=O)(=O)c2ccccc2)cc1 | inactive
92 | Cc1cc(N/N=C/c2ccccc2F)c2ccccc2n1 | -8 (active)
93 | COc1cccc(CNc2ncc(-c3ccccc3)n2C)c1 | inactive
94 | Cn1c(=O)c2c(nc(OCc3cccnc3)n2Cc2ccccc2)n(C)c1=O | inactive
95 | CCCn1nc(NS(=O)(=O)c2ccc(F)cc2)c2cc3ccccc3nc21 | inactive
96 | COc1ccccc1NC(=S)NC(=O)C(C)C | inactive
97 | C=C(C)COc1ccc(-c2n[nH]c(C)c2-c2ccccc2)c(O)c1 | inactive
98 | CSc1ccc(/C=N\NC(=O)CC(=O)NC(C)C)cc1 | -8 (active)
99 | C[N+](C)(C)CCOP(=O)([O-])OC[C@H](O)CO | inactive
100 | COc1ccc(C(=O)NC2CC(C)(C)Cc3c2cnn3-c2ccccc2)c(OC)c1 (configuration not stated) | inactive
101 | CC(C)(O)C#Cc1ccc(CN2CCC(CO)(CCc3ccccc3)CC2)cc1 | inactive
102 | Cc1ccc(CN(C(=O)c2sc3ccccc3c2Cl)C2CCS(=O)(=O)C2)cc1 (configuration not stated) | inactive
103 | CCCCCCCCCCOC(=O)Cn1c(COc2ccc(C)cc2)[n+](C)c2ccccc21 | inactive
104 | CC1C(=O)N2CCCc3cc(S(=O)(=O)NCc4ccc(F)cc4)cc1c32 (configuration not stated) | inactive
105 | CCN(CC)C(=O)Cn1cc(S(=O)(=O)CC(=O)NCc2ccc3c(c2)OCO3)c2ccccc21 | inactive
106 | CCc1nn(CCCC(=O)Nc2ccc(C)c(C)c2)c(=O)c2cc3occc3n12 | inactive
107 | Cc1ccc(OCC(=O)NNC(=S)NCc2ccccc2)cc1 | inactive
